hDAT+cocaine: changed hDAT dopamine uptake under cocaine IC80, either direction, primary screen, cocaine antagonist project, cell-based, LLC-PK1 hDAT, [14C]-dopamine uptake, MLSMR; AID 449768, 2010; LLC-PK1 hDAT cells, [14C]-dopamine uptake with cocaine IC80; actives deviate in either direction; Sodium-dependent dopamine transporter (Homo sapiens), Q01959; B-score at 10 µM; 110,000 compounds, 1.3% hits;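 active = Z score or B-score, a plate-position-corrected score, falls beyond the plate's 99.7% confidence bounds, in either direction; inactive = both scores lie inside the 99.7% bounds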
D1 mod: D1 CRE-luciferase signal change, two-sided – cell-based, HEK293 D1, dopamine EC30, D1 allosteric modulator project, primary screen; D(1A) dopamine receptor (Homo sapiens), P21728; dopamine EC30 potentiation; actives deviate in either direction; B-score at 10 µM; 58,000 compounds, 5.9% hits; AID 641, 2007;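 active = luminescence count or its row- and column-corrected plate score outside the 99.7% band of the plate's sample wells, on either side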
Target sequence (P21728 whole entry, looked up): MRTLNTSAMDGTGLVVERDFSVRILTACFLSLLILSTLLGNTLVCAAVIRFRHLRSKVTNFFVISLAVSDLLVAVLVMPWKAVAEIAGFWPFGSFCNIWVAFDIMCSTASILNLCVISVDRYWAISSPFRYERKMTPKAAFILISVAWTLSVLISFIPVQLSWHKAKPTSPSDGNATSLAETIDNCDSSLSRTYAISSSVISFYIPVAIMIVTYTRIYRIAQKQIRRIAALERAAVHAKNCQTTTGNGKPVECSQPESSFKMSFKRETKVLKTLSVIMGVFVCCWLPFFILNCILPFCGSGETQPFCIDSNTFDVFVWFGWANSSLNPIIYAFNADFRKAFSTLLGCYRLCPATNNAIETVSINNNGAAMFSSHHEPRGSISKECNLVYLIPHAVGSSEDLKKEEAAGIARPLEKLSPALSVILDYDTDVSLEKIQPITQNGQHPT
Jurkat viability: cytotoxicity toward Jurkat T cells, primary screen, cytotoxicity control, cell-based, Jurkat E6.1, 60K MLSMR library; Jurkat E6.1 viability, ATP luminescence, 48 h; inhibition, % at 4 µM; 56,000 compounds, 1.2% hits; AID 463, 2006;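 active = inhibition above the mean inhibition of all tested compounds plus 3 SD, cut at about 28% in these data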
M1 antagonist: antagonists of rat M1 muscarinic receptor | Muscarinic acetylcholine receptor M1 (Rattus norvegicus), P08482 | CHO-M1 cells, Fluo-4 calcium, ACh EC80 antagonist mode; hits give low values | B-score at 10 µM | 64,000 compounds, 3.4% hits;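 active = calcium fluorescence response, raw or row-and-column corrected B-score, differing from the plate sample mean either way at a set confidence level, mostly lower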
M1 ag: M1 muscarinic receptor agonists, primary screen, CHO-M1 cells, Fluo-4 calcium, agonist mode; Muscarinic acetylcholine receptor M1; Fluo-4 calcium fluorescence; hits give high values; B-score at 10 µM; 64,000 compounds, 3% hits;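 active = fluorescence rise, raw or as B-score row- and column-corrected plate score, outside the 99.7% band of its plate's samples, either direction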
HEK293 NFkB inh: inhibitors of PMA/ionomycin-induced NF-kB reporter, primary screen, antigen receptor NF-kB inhibitor project, cell-based, HEK-293 luciferase reporter, luminescence. HEK-293 NF-kB luciferase reporter. inhibition, % at 3 µM. 62,000 compounds, 0.21% hits;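 active = inhibition above the mean of all tested compounds plus 3 SD, cut at about 40% in these data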
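Material: HEK-293 cells with stable firefly luciferase reporter driven by four HIV NF-kB elements / Also added: PMA plus ionomycin mix as NF-kB-activating stimulus / Compound dosing: 3 µM once, 0.30% DMSO / Times: 1 h pretreatment, 16 h stimulation, 37 °C / Signal: luminescence / Evaluation: per-plate % inhibition versus controls / Benchmarks: DMSO and 10 µM reference inhibitor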
Hits are given with their value; - = inactive; . = not tested or not shown. In the library only some 7.6% were active in any assay of this set; here they are far more common.

SMILES | hDAT+cocaine | D1 mod | Jurkat viability | M1 antagonist | M1 ag | HEK293 NFkB inh
N=c1c2c(n(Cc3ccccc3)c3c1CCC3)CCC2 | -4.23 | - | 64.5 | - | - | -
CCOC(=O)c1ccccc1NC(=O)CSc1nnc(COc2ccccc2)n1CC | - | - | - | - | - | -
O=C(c1ccc2nc(-c3ccco3)c(-c3ccco3)nc2c1)N1CCN(c2ccccc2)CC1 | - | . | - | - | 5.7 | -
Cc1ccc(NC(=O)CCc2c(C)nc3ncnn3c2C)cc1 | - | - | - | - | - | -
CC(=O)[C@@H]1[C@@H]2C(=O)N(Cc3ccccc3)C(=O)[C@@H]2C2c3ccccc3C=CN21 (stereo partly drawn) | - | - | - | - | 26 | -
CCOc1ccc(C2/C(=C(/O)c3ccc(OC)cc3)C(=O)C(=O)N2c2cc(C)on2)cc1OC (stereo not drawn) | 3.6 | - | . | - | - | .
Cc1c(C(=O)N2CCCCC2)oc2ccc(S(=O)(=O)N3CC(C)CC(C)C3)cc12 (stereo not drawn) | - | - | 32 | - | - | -
CCOc1ccc2[nH]c(=O)c(C(c3nnnn3Cc3ccco3)N3CCCC(C)C3)cc2c1 (stereo not drawn) | 2.49 | - | - | - | - | -
Cc1cc(NC(=O)CSc2nnc3c(C)cc4c(C)ccc(C)c4n23)no1 | - | - | 90 | - | - | -
CCC(CC)C(=O)N1CCN(Cc2ccc3c(c2)OCO3)CC1 | - | . | . | . | . | .
COc1cccc(/C(C#N)=C/c2c(-c3ccc(Cl)cc3)nc3c(C)cccn23)c1 | - | . | . | . | . | .
Cc1cc(C)cc(NS(=O)(=O)c2ccc3[nH]cc(C(=O)NCc4ccco4)c(=O)c3c2)c1 | - | - | 47.8 | - | - | -
CS(=O)(=O)N1CCCC(c2nc(-c3ccc(S(=O)(=O)NCc4ccccc4)cc3)no2)C1 (stereo not drawn) | - | -3 | . | - | - | -
Cc1nnc2sc(-c3csc4c3CCCC4)nn12 | 3.36 | - | - | - | - | -
CCNc1nc(Oc2ccc(=O)n(C)n2)nc(N2CCOCC2)n1 | - | - | - | - | - | -
CCOC(=O)c1[nH]c2ccc(Cl)cc2c1NC(=O)c1nonc1C | - | . | . | . | . | .
COc1ccc(NC(=O)COn2nnc3ccc(Cl)cc32)cc1OC | - | -2.6 | - | - | - | -
Cn1cnnc1SCc1cccc(Br)c1 | - | . | . | . | . | .
CCn1c(SCC(=O)Nc2cc(C)on2)nc2sc(C)c(C)c2c1=O | . | 6.9 | - | - | - | -
O=c1[nH]c(Nc2nc3ccccc3o2)nc2c1CCCC2 | - | -6.42 | - | - | - | -
CC(C)(C#CCN1CCCC1)OCCC#N | - | - | - | - | - | -
CCCc1nn2c(=O)c(C(c3cccc(Cl)c3)c3c(O)nc4sc(CCC)nn4c3=O)c(O)nc2s1 | - | . | . | . | . | .
CC(C)(C(=O)c1cccnc1)c1cccnc1 | - | . | . | . | . | .
COc1ccc(C(C)(C)C)cc1NC(=O)C1CC=CCC1C(=O)O (stereo not drawn) | - | - | - | - | - | -
CCOC(=O)C1=NN(c2ccc(OC)cc2)C(c2ccccc2)CC1=O (stereo not drawn) | -8.62 | . | . | . | . | .
SMILES | hDAT+cocaine | D1 mod | Jurkat viability | M1 antagonist | M1 ag | HEK293 NFkB inh
Cc1ccc2oc3nc(C)c(C(=O)O)cc3c(=O)c2c1 | - | . | . | . | . | .
CC(=O)c1ccc(NC(=O)CSCCO)cc1 | - | - | - | - | - | -
C=CCN1C(=O)C(CC(=O)Nc2ccccc2)SC1=Nc1ccc(S(N)(=O)=O)cc1 (stereo not drawn) | - | . | . | . | . | .
CCN(CC)S(=O)(=O)c1ccc2c3c(cccc13)C(=O)N2 | 2.54 | - | - | - | - | -
COc1ccccc1-n1c(=S)sc2c(=O)n(Cc3ccco3)c(SC)nc21 | - | . | . | - | - | -
Cc1nnc2ccc(N3CCC(C(N)=O)(N4CCCCC4)CC3)nn12 | . | - | - | - | - | -
CCCn1nc(C(=O)N2CC(=O)Nc3ccccc32)c2ccccc2c1=O | - | - | 73.5 | - | - | -
Fc1ccc2c(Cl)c(-c3nnc(-c4cccs4)o3)sc2c1 | - | -6.4 | - | - | - | -
O=C(C1CCN(S(=O)(=O)c2cccc3cccnc23)CC1)N1CC=C(c2ccccc2)CC1 | . | - | - | - | 4.51 | -
CCC1=Nc2cc(C(=O)NCCCOC(C)C)ccc2Sc2ccccc21 | -7.2 | . | . | . | . | .
CN1CCN(C(=O)c2cc3nc(-c4ccccc4)cc(C(F)(F)F)n3n2)CC1 | - | - | - | - | - | -

High-throughput results: PubChem BioAssay, several laboratories
